Compound activity (PubChem)
Shown are actives, neighbours in structure and some others; about 2.6% of the full set was active somewhere.
mABHD4 FP: inhibitors of mouse ABHD4. Q8VD66. purified mABHD4, FP-Rh probe fluorescence polarization. inhibition, % at 8.92 µM. 0.54% of 370,000 active. AID 720543;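 active = inhibition exceeding the mean over every tested compound plus 3 SD, cut at about 30% in these data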;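 note: 0% = plate median of compound wells and 100% = S159A mutant with DMSO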
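system = mouse ABHD4 enzyme, wild type | medium = HEPES pH 7.0, NaCl, Pluronic buffer | also added = FP-Rh probe | incubation = Enzyme–compound pre-incubation 45 min, then probe 60 min, both 25 °C | technique = fluorescence polarization, excitation 525 nm, emission 598 nm, BODIPY TMR filters | controls = S159A mutant high control, sample median low control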
TCR CD3 inh: human TCR-CD3 binding inhibition. TAMRA-labeled TCR probe fluorescence, biochemical. inhibition, % at 9.4 µM. 0.37% of 360,000 active. AID 651800; in the data active = inhibition above about 19%;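 note: recombinant mutant TCR 2C K166C tagged with TAMRA read by polarization; 0% = receptor in buffer alone and 100% = receptor with positive control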
HTRA1 inh: inhibitors of human serine peptidase HTRA1 | Q92743 | recombinant HTRA1, FP-rhodamine activity-based probe, fluorescence polarization | inhibition, % at 5.96 µM | 0.5% of 340,000 active; in the data active = inhibition above about 36%;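 note: 0% = enzyme with DMSO and 100% = wells lacking enzyme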
SIAE primary: inhibitors of human sialic acid acetylesterase SIAE; SIAE FP-Rh probe binding, fluorescence polarization; inhibition, % at 9.66 µM; 0.69% of 370,000 active;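 active = inhibition above a cutoff: mean of compounds within the control limits plus 3 SD of those, cut at about 17% in these data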;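 note: 0% = plate median of compound wells and 100% = probe without SIAE protein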
Target sequence (Q9HAT2 whole entry, looked up): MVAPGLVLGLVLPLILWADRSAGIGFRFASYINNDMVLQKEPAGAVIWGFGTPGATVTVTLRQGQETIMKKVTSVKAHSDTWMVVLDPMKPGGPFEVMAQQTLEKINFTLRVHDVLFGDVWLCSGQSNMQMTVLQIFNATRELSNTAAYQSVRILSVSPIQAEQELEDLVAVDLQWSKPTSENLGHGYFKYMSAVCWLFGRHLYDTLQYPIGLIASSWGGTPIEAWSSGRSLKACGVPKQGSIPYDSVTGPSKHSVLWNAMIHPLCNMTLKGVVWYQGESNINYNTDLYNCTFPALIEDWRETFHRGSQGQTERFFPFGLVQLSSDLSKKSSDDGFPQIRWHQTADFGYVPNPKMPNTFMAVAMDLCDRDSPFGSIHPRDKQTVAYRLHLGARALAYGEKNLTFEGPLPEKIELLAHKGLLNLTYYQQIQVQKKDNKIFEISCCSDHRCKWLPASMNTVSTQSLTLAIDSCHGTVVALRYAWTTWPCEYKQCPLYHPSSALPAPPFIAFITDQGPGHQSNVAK
PRMT1 inh: inhibitors of human PRMT1 | Q99873 | recombinant PRMT1, activity-based probe fluorescence polarization | inhibition, % at 2.79 µM | 1.3% of 370,000 active | AID 652257;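 active = inhibition above about 21% made by adding two undisclosed values, limit read from the data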
SIAE inh conf: confirmation of human SIAE inhibitors; shares compounds with SIAE primary; SIAE FP-Rh activity-based probe, fluorescence polarization; 13% of 2,300 active; inhibition, % at 9.66 µM;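 active = mean inhibition of the replicates above the hit cutoff set in the primary screen, cut at about 17% in these data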;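 note: 0% = SIAE with DMSO and probe and 100% = probe without SIAE; inhibitors lower polarization as more probe stays unbound to SIAE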
* = called active by the depositor; nt = not tested or not shown; + = active, no number; ! = a repeat was not active.

SMILES	mABHD4 FP	TCR CD3 inh	HTRA1 inh	SIAE primary	PRMT1 inh	SIAE inh conf
CCN(CC)S(=O)(=O)c1cccc(NC(=O)CC2CCCC2)c1	3	0	-6	3	-1	nt
COc1ccc(N2C(=O)CC(NCc3ccncc3)C2=O)cc1 (stereo unspecified)	-6	-2	-2	4	8	nt
CCn1ncc(/C=N\NC(=O)c2ccc3c(c2)c(C)c(C)n3Cc2ccccc2)c1C	-2	7	-33	38*	-1	-8
CCN1CCN(Cc2nc3ccc([N+](=O)[O-])cc3c(=O)n2-c2ccc(OC)cc2OC)CC1	0	-10	-2	19*	-5	0
C=CCn1c(C)nnc1SCC(=O)N1c2ccccc2NC(=O)C1(C)C	1	0	3	18*	-2	-8
COC(=O)CCN(Cc1cccc(OC)c1OC)S(=O)(=O)c1ccccc1Br	-6	-8	nt	-4	-2	nt
COc1cccc(CN2CCNC(=O)C2CC(=O)NCc2cn3ccccc3n2)c1OC (stereo unspecified)	-5	4	2	22*	0	-3
Cn1c(=O)oc2cc(S(=O)(=O)N3CCN(CCO)CC3)ccc21	5	nt	nt	9	0	nt
O=C(Nc1cccc(NC(=O)c2ccccc2Cl)c1)c1ccco1	-4	0	-8	-6	0	nt
CN(C)c1ccc(C2Nc3cccc4cccc(c34)N2)cc1	3	1	22	38*	4	7
COc1cc(CNc2ccc3[nH]c(=O)[nH]c3c2)cc(Br)c1OCc1ccccc1F	12	-1	-9	21*	12	13
Oc1ccc(C=NNC(=S)Nc2ccccc2)nc1	22	5	9	0	-2	nt
CCc1c(C2(O)CCCCC2)[nH]c2cnccc12	1	1	7	3	2	nt
Cc1ccc(-c2cnc(SCCNC(=O)c3ccco3)[nH]2)cc1	-6	-1	3	17*	-1	1
Cc1cccc(C(=O)NN2C(=O)C3C(c4ccccc4)C=CC(c4ccccc4)C3C2=O)c1 (stereo unspecified)	-52	-4	-38	-47	1	nt
Cc1cc(C)nc(SCC(=O)NC2=NN=C(c3ccc(Br)cc3)CS2)n1	-6	8	-10	0	13	nt
COc1cccc(N2C(=O)CC(Sc3nc(C)cc(C)n3)C2=O)c1 (stereo unspecified)	1	-3	-4	11	5	nt
COC(=O)C1=C(NC(=O)COc2ccc3ccccc3c2)CCS1	2	-1	-1	5	1	nt
COc1ccccc1OCC(=O)Nc1ccc(C(N)=O)cc1	3	1	1	18*	-2	-2
CC(=O)Nc1ccc(CNc2nc(NC(C)C)nc3cc(-c4ccccc4)sc23)cc1	23	3	nt	55*	-6	53*
CCOc1ccc(CCNC(=O)CN2C(=O)c3cccnc3Oc3ccc(Cl)cc32)cc1	-17	-4	-9	-2	-3	nt
O=C(Nc1ccc(Cl)cc1)c1cc(Br)ccc1OCC(=O)N1CCOCC1	-7	6	-12	-25	3	nt
O=C(CCC(=O)N(CC(=O)NC1CCCC1)c1cccc(F)c1)Nc1nccs1	4	5	4	18*	1	-2
CCOc1ccc(CCNC(=O)Cc2ccc(NC(=O)C3=C(C)OCCS3)cc2)cc1	0	5	0	19*	2	8
Clc1ccc2c(N/N=C/c3ccc(Br)cc3)ccnc2c1	14	-4	-9	19*	3	13
SMILES	mABHD4 FP	TCR CD3 inh	HTRA1 inh	SIAE primary	PRMT1 inh	SIAE inh conf
CS(=O)(=O)N(CC(=O)NCCSCc1c(F)cccc1Cl)c1ccc2c(c1)OCO2	-1	-7	7	18*	3	7
COc1ccc2nc(C(c3ccc(C)cc3)n3c(-c4ccccc4Br)nc4ccccc43)[nH]c2c1 (stereo unspecified)	9	3	nt	27*	4	-3
CCOC(=O)N1CCC(NC(=O)CCN2C(=O)C3C4C=CC(C4)C3C2=O)CC1 (stereo unspecified)	1	-2	-2	5	-3	nt
CCOc1ccc(/C=C2/SC(=O)NC2=S)cc1	-1	2	-8	+	13	-11
O=C(Cn1c(=S)[nH]c2ncccc2c1=O)NCCc1ccccc1	-1	-8	nt	36*	-2	-3
CC(=O)Nc1cc(NC(C)=O)cc(C(=O)NCC2(N3CCOCC3)CCCCC2)c1	3	3	1	21*	-1	-3
N#CC(=C1C=C(Br)C(=NO)C=C1Cl)c1cccc2ccccc12	0	0	-4	18*	-7	13
O=C(O)c1cccc(NS(=O)(=O)c2ccc(Cl)c(C(=O)O)c2)c1	6	1	8	18*	1	-3
O=C(N/N=C/c1c(O)ccc2ccccc12)Nc1ccccc1	29	4	nt	52*	-2	49*
Cc1ccc(C2=CCN(C)C(=O)N2c2ccc(Br)cc2)cc1	-18	nt	nt	6	6	nt
CCN(CC(=O)NCc1ccc(Cl)cc1)C(=O)CCC(=O)c1ccc(C)cc1	-8	4	-12	-6	-1	nt
Cc1ccc(SCC(=O)OCC(=O)N(CCC#N)c2ccccc2)cc1C	4	-6	-2	29*	5	5
COc1ccc(NC(=O)CC2SC(=NCC3CCCO3)NC2=O)cc1 (stereo unspecified)	1	1	0	17*	2	-3
C=CCn1c(SCC(=O)NC2CC2)nnc1C1CC1	3	5	-2	-14	-3	nt
CN(C(=O)COC(=O)c1ccc(Cl)c(S(=O)(=O)N2CCCCCC2)c1)C1CCS(=O)(=O)C1 (stereo unspecified)	4	-1	-1	19*	-3	3
COc1cccc(CNc2ccc(S(N)(=O)=O)cc2)c1OC	1	0	-2	-1	-1	nt
O=C(NCCNC(=O)c1ccccn1)c1ccc(Cl)cc1	-1	9	3	2	0	nt
COc1ccc2nc(C)cc(SCC(=O)N/N=C/c3ccc(O)cc3O)c2c1	2	-3	-4	-6	17	nt
COc1ccccc1C(=O)N1CCN(C(=O)[C@H]2O[C@@H](n3cnc4c(N)ncnc43)[C@H](O)[C@@H]2O)CC1	-6	-6	nt	23*	9	21*
O=C(Nc1ccc(F)c(Cl)c1)Nc1csc2ccccc12	-4	3	-13	23*	5	-11
